# Assay results from different studies.
# Compare with care: the assays were run in different laboratories.
# MAOB: Amine oxidase [flavin-containing] B (MAOB, Homo sapiens, UniProt P27338)
# GLO1: Lactoylglutathione lyase (GLO1, Homo sapiens, UniProt Q04760)
SMILES,target,read-out,mode,technique,concentration,notes,inhibition [%]
O=C(Nc1cccc(F)c1)c1ccc2c(c1)C(=O)NC2=O,MAOB,enzyme activity,inhibitor,,1 µM,,< 5
O=C(N[C@@H](CSCc1ccc([N+](=O)[O-])cc1)C(=O)NO)c1ccccc1,GLO1,enzyme activity,inhibitor,,1 µM,,46.1
Cc1cc(F)cc2c(CCC(=O)N[C@@H]3C(=O)NC[C@H]3O)c(-c3ccc(F)cc3)[nH]c12,"Beta-1 adrenergic receptor (ADRB1, Homo sapiens, UniProt P08588)",cell-free assay,,,10 µM,,-1.5
Cc1cc(O)c(-c2ccc([C@@H](C)CN(C)C)cc2)c2c1[nH]c(=O)c1sccc12,"Serine/threonine-protein kinase NLK (NLK, Homo sapiens, UniProt Q9UBE8)",cell-free assay,inhibitor,,0.1 µM,lysate,-4.94
O=C(Nc1ccccc1)c1ccc2c(c1)C(=O)NC2=O,MAOB,enzyme activity,inhibitor,,1 µM,,25
CCN1/C(=C/C(C)=O)Sc2ccc(F)cc21,"Endothelin receptor type B (EDNRB, Homo sapiens, UniProt P24530)",ligand displacement,,radioligand,10 µM,,0
O=C(N[C@@H](CSCc1ccccc1)C(=O)NO)c1ccccc1,GLO1,enzyme activity,inhibitor,,1 µM,,31.4
O=C(Nc1cccc(Cl)c1)c1ccc2c(c1)C(=O)NC2=O,MAOB,enzyme activity,inhibitor,,1 µM,,63.9
C#Cc1cc(-c2cc(Nc3nc(N[C@@H](C)c4ccc(F)cn4)ncc3Cl)n[nH]2)ccc1C=O,"Ribosomal protein S6 kinase alpha-6 (RPS6KA6, Homo sapiens, UniProt Q9UK32)",enzyme activity,inhibitor,,0.2 µM,,16.8
NC/C(=C\F)COc1cccc(Cn2c(=S)[nH]c(=O)c3[nH]cnc32)c1,"Histamine H1 receptor (HRH1, Homo sapiens, UniProt P35367)",ligand displacement,,radioligand,10 µM,,< 50
